The term IC50 denotes the concentration that inhibits the measured activity by half.

Test [1] addresses T1, Cysteine protease ATG4B (Homo sapiens, UniProt Q9Y4P1).
T1 sequence (Q9Y4P1 whole entry): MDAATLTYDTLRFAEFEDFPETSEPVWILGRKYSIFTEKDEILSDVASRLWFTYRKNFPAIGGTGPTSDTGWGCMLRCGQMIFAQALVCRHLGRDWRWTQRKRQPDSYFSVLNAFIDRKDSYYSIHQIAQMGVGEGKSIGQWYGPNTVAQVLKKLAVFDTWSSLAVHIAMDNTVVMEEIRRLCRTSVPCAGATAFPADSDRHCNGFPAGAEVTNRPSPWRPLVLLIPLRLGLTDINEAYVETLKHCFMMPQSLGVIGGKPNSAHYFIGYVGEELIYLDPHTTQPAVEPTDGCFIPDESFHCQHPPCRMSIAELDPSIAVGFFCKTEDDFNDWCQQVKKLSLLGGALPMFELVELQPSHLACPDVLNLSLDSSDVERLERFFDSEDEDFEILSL
Briefly: Inhibition of wild type recombinant Atg4B (unknown origin) expressed in Escherichia coli BL21 DE3 using N-terminal His6-tagged LC3B-PLA2 as substrate after 60 mins by NBD-C6-HPC dye-based fluorescence assay.

The target in test [2] is T1, Cysteine protease ATG4B. In words: Inhibition of Atg4B (unknown origin) using YFP-LC3B-EmGFP as substrate after 40 mins by FRET-based assay.
The target in test [3] is T1, Cysteine protease ATG4B. In words: Inhibition of human recombinant GST-tagged Atg4B expressed in Escherichia coli using LC3B-GST as substrate after 6 mins by SDS-PAGE assay.
The target of test [4] is T2, Cysteine protease ATG4B (Homo sapiens) (UniProt Q9Y4P1).
T2 sequence (whole entry): T1 sequence (Q9Y4P1 whole entry)
Briefly: Inhibition of human recombinant GST-tagged Atg4B expressed in Escherichia coli at 20 mM using LC3B-GST as substrate measured after 6 mins by SDS-PAGE assay. The method, boiled down: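 Atg4B at 0.625 ng/µL in Tris-HCl was mixed with inhibitor without preincubation. [LC3B-GST] at 0.4 µg/µL was then added for 6 min. Products were resolved by SDS-PAGE and stained with Oriole fluorescent gel stain. Percent uncleaved substrate was taken by densitometry as OD(LC3B-GST)/[OD(LC3B-GST)+OD(GST)+OD(LC3B)]×100.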

The target of test [5] is T2, Cysteine protease ATG4B (Homo sapiens). Briefly: Inhibition of human recombinant GST-tagged Atg4B expressed in Escherichia coli at 5 mM preincubated for 15 mins followed by LC3B-GST substrate addition after 6 mins by SDS-PAGE assay. The method, boiled down:
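Enzyme (0.625 ng/µL Atg4B, Tris-HCl buffer) was preincubated with inhibitor for 15 min before [LC3B-GST] (0.4 µg/µL) was added for 6 min. Samples were separated by SDS-PAGE and stained with Oriole. Densitometric optical densities of intact fusion protein, GST and LC3B gave percent uncleaved substrate.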

The target is the same in test [6]. Briefly: Inhibition of human recombinant GST-tagged Atg4B expressed in Escherichia coli at 4 mM using LC3B-GST as substrate preincubated up to 20 mins followed by substrate addition measured after 6 mins by SDS-PAGE assay.
For test [7] the target is unchanged. Briefly: Inhibition of human recombinant GST-tagged Atg4B expressed in Escherichia coli at 4 mM preincubated for 15 mins followed by LC3B-GST substrate addition after 6 mins by SDS-PAGE assay. The method, boiled down:
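Recombinant human Atg4B (E. coli-expressed) at 0.625 ng/µL, preincubated 15 min with inhibitor. Then LC3B-GST (0.4 µg/µL) added in Tris-HCl buffer and incubated 6 min. Products resolved by SDS-PAGE and stained with Oriole. % uncleaved substrate derived by densitometry as OD(LC3B-GST)/(sum of all bands). Single representative experiment.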

Test [8] has the same target. In words: Inhibition of human recombinant GST-tagged Atg4B expressed in Escherichia coli at 40 mM using LC3B-GST as substrate measured after 6 mins by SDS-PAGE assay. A digest of the protocol: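 Recombinant human Atg4B (E. coli) at 0.625 ng/µL, with inhibitor dilutions of 0–40 mM, either preincubated 15 min or not preincubated. LC3B-GST (0.4 µg/µL) added in Tris-HCl buffer for 6 min. SDS-PAGE separation and Oriole staining followed. % uncleaved fusion protein derived from band optical densities. Single representative experiment.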

The target is the same in test [9]. In words: Inhibition of human recombinant GST-tagged Atg4B expressed in Escherichia coli after 2 to 20 hrs by fluorescence assay. A digest of the protocol: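 Fluorogenic peptides of 8, 10, 12 or 16 residues matching pro-LC3B Glu105–Gly120 (N-terminal to scissile Gly120), each C-terminally capped with an aminocarboxycoumarin (ACC) tag. Cleavage by Atg4B at about 20 nM was followed by fluorescence release for up to 20 h.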

The structures appear in SMILES notation. The source made the active and inactive calls. The rule behind the calls is not given here.

On to `O=C(O)c1cc(O)c(=O)c2c(O)c(O)ccc2c1` [7-DESHYDROXYPYROGALLIN-4-CARBOXYLIC ACID], for which the IC50 on Cysteine protease ATG4B [1] amounted to 2.3 µM. With `O=C(N[C@@H](Cc1ccccc1)C(=O)CCl)OCc1ccccc1`, the IC50 against Cysteine protease ATG4B [2] was determined as 0.63 µM.

`Cc1cc(O)c2c(=O)c3c(O)cc(O)c4c5c(O)cc(O)c6c(=O)c7c(O)cc(C)c8c1c2c(c34)c(c78)c65` [HYPERICIN]: at Cysteine protease ATG4B [2], the IC50 worked out at 57 µM. Regarding `O=C(O)C1=CC(=C(c2ccc(O)c(C(=O)O)c2)c2ccc(O)c(C(=O)O)c2)C=CC1=O` [AURINTRICARBOXYLIC ACID], the IC50 on Cysteine protease ATG4B [3] is 38 to 45 µM; at Cysteine protease ATG4B [2] it was 1.3 µM. `CCN1C(=O)C=CC1=O`: the inhibition entry in test [4], in test [5] and in test [6] was “Active” in each case. For the molecule `NC(=O)CI`, the inhibition result in test [7] and in test [8] was “Active” each time. For `Cc1sc2nc(C3CCCCC3)nc(SCC(=O)N3CC(=O)Nc4ccccc43)c2c1C`, the inhibition entry in test [9] was “Active”. Turning to `O=c1oc2c(O)c(O)cc3c(=O)oc4c(O)c(O)cc1c4c23` [ELLAGIC ACID], the inhibition result in test [9] was “Active”. Further, the IC50 at Cysteine protease ATG4B [1] worked out at 5.5 µM.
